Calls of active or inactive are those of the source. The rule behind the calls is not given here.
How the values were obtained:
[1] = Induction of apoptosis in human KS cells assessed as DNA fragmentation at 10 uM […] by FACS relative to control; type: functional
Summary of the method: (§1)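 KS cells serum-starved 12 h and washed with HBSS-10 mM HEPES. Preincubated 1 h at 37 °C with compound (1 or 10 µM) in DMSO (final <0.1%), washed, then cultured 24 h in 1% FBS medium. Hypodiploid (sub-G1) fraction counted by FACS against control.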

[2] = test system: KS; experiment: Cytotoxicity against human KS cells at >1 uM after 24 hrs; type: functional, cell-based
[3] = test system: KS; experiment: Induction of apoptosis in human KS cells assessed as caspase 3 activity at 10 uM by DEVD-AFC fluorimetric assay; type: functional, cell-based
Summary of the method: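 KS cells handled as in the treatment protocol (12 h starvation, 1 h 37 °C exposure at 10 µM in DMSO, 24 h further culture in 1% FBS). Lysates incubated with the caspase-3 substrate DEVD-AFC. Fluorescence read as fold over untreated. Three independent experiments in duplicate (n = 6), mean ± SEM.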

[4] = test system: KS; experiment: Cytotoxicity against human KS cells after 24 hrs by XTT assay; type: functional, cell-based
Summary of the method: (§2)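 KS cells (from HIV-1 patients, spontaneously immortalized) seeded at 5 × 10^3 cells/well and left to attach 24 h. Washed in HBSS-10 mM Hepes, serum-starved 12 h, then exposed at 37 °C for 24 h in fresh serum-free medium to a range of concentrations (DMSO vehicle). Washed, then cell number by XTT (OD 490 nm) and Coulter counter. At least three independent experiments in duplicate, mean ± SEM.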

[5] = test system: KS; experiment: Cytotoxicity against human KS cells after 24 hrs by coulter counter; type: functional, cell-based; summary of the method: as §2
[6] = test system: KS; experiment: Effect on human KS cell survival assessed as cell detachment at >1 uM by micrograph analysis; type: functional, cell-based
[7] = Induction of apoptosis in human KS cells assessed as DNA fragmentation at 1 uM […] by FACS relative to control; type: functional; summary of the method: as §1

| SMILES | Activity [1] [%] | Activity [2] | Activity [3] | Activity [4] | Activity [5] | Activity [6] | Activity [7] [%] |
| --- | --- | --- | --- | --- | --- | --- | --- |
| C[C@@H]1C[C@@H](O)[C@]2(O)O[C@@H]3C[C@@]4(C=O)[C@@H](CC[C@@H]5[C@@H]4CC[C@]4(C)[C@@H](C6=CC(=O)OC6)CC[C@]54O)C[C@H]3O[C@@H]2O1 [CALACTIN] | 45 | Active | Active | Dose-dependent effect | Dose-dependent effect | – | – |
| C[C@@H]1C[C@@H](O[C@@H]2O[C@H](CO)[C@@H](O)[C@H](O)[C@H]2O)[C@]2(O)O[C@@H]3C[C@@]4(C=O)[C@@H](CC[C@@H]5[C@@H]4CC[C@]4(C)[C@@H](C6=CC(=O)OC6)CC[C@]54O)C[C@H]3O[C@@H]2O1 | 45 | Active | Active | Dose-dependent effect | Dose-dependent effect | Active | 35 |
| C[C@]12[C@H](O)C[C@H]3[C@@H](CC[C@H]4C[C@H]5O[C@@H]6O[C@H](CO)C[C@@H](O)[C@]6(O)O[C@@H]5C[C@@]43CO)[C@@]1(O)CC[C@@H]2C1=CC(=O)OC1 [GHALAKINOSIDE] | 45 | Active | Active | Dose-dependent effect | Dose-dependent effect | – | – |
| C[C@@H]1C[C@@H](O)[C@]2(O)O[C@@H]3C[C@@]4(CO)[C@@H](CC[C@@H]5[C@@H]4C[C@@H](O)[C@]4(C)[C@@H](C6=CC(=O)OC6)CC[C@]54O)C[C@H]3O[C@@H]2O1 | 45 | Active | Active | Dose-dependent effect | Dose-dependent effect | – | – |
| C[C@]12CC[C@H]3[C@@H](CC[C@H]4C[C@H]5O[C@@H]6O[C@H](CO)C[C@@H](O)[C@]6(O)O[C@@H]5C[C@@]43CO)[C@@]1(O)CC[C@@H]2C1=CC(=O)OC1 | 45 | Active | Active | Dose-dependent effect | Dose-dependent effect | – | – |

Source: ChEMBL document CHEMBL1158058, “Cardenolide glycosides from Pergularia tomentosa and their proapoptotic activity in Kaposi's sarcoma cells” (2006)
